Test results: ChEMBL document CHEMBL1123282, “Antiinflammatory activity of substituted 6-hydroxypyrimido[2,1-f]purine-2,4,8(1H,3H,9H)-triones. Atypical nonsteroidal antiinflammatory agents” (J Med Chem, 1986)
Where “and” joins values, the source holds several entries; their conditions need not be identical. Equal entries are not always repeated. Values belong to the compound of their own block, whether it stands above or below them.

Legend:
[1] = test system: Rattus norvegicus; assay: In vivo antiinflammatory activity against rats by RPAR(reverse passive Arthus reaction) synovitis method; type: functional; design: concentration or dose not given beside the values
How it was run: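 Lewis rats, oral drug or placebo 1 h before iv BSA (2.28 mg in saline), then intraarticular rabbit anti-BSA (0.54 mg) into one knee and saline into the other, under light anesthesia. Second oral dose at 3 h; the total of both doses is the calculated dose. About 17 h after induction, subpatellar tissue with synovium is excised and weighed. Response is antibody-minus-saline knee weight, tested by analysis of variance.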

[2] = test system: Rattus norvegicus; assay: Tested in vivo for antiinflammatory activity against chronic adjuvant arthritic rat by prophylactic inhibition 2 degree paw after peroral administration of 10 mg/kg of dose; type: functional; conditions: route oral
How it was run: (§1)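 Prophylactic regimen, rats. Adjuvant is heat-killed Mycobacterium tuberculosis ground to a fine powder in paraffin oil (6 mg/mL); 0.1 mL is injected into the left hind paw. Oral drug is given 1 h before adjuvant challenge, then for 21 consecutive days; controls receive methyl cellulose. Left (1°) and right (2°) hind paw volumes are measured by plethysmograph.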

[3] = target: Cyclooxygenase (Rattus norvegicus) (UniProt P35355+Q63921); assay: In vitro inhibitory activity against Prostaglandin G/H synthase in rat neutrophils at a dose of 50 uM
[4] = target: T1, Polyunsaturated fatty acid 5-lipoxygenase (Rattus norvegicus) (UniProt P12527); assay: In vitro inhibitory activity against Lipoxygenase in rat neutrophils at a dose of 50 uM
T1 sequence (whole entry): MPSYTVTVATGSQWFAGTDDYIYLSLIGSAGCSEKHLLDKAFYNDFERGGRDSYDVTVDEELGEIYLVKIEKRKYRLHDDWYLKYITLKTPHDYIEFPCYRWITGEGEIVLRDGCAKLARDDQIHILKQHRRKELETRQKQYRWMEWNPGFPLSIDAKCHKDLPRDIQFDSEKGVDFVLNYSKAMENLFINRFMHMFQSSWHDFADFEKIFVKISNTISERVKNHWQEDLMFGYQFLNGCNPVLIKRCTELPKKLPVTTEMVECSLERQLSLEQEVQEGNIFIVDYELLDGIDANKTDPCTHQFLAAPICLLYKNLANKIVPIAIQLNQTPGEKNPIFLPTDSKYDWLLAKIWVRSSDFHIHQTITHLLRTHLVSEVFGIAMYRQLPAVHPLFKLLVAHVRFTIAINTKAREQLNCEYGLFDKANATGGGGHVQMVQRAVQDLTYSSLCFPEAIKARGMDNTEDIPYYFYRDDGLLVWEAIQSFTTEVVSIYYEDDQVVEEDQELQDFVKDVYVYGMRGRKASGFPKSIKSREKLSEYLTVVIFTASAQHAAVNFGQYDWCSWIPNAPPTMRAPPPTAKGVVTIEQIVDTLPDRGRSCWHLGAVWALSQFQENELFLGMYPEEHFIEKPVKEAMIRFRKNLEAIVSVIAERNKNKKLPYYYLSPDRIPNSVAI
How it was run: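 Neutrophils come from the 4 h pleural exudate of male Wistar-Lewis rats given iv BSA plus intrapleural rabbit anti-BSA IgG. Cells are washed, red cells lysed with NH4Cl, and resuspended at about 5×10^6 cells/0.1 mL in Tris pH 7.4 with NaCl and 1 mM CaCl2. Cells are preincubated with compound 4 min at room temperature.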

[5] = test system: Rattus norvegicus; assay: Tested in vivo for antiinflammatory activity against chronic adjuvant arthritic rat by prophylactic inhibition 1 degree paw after peroral administration of 10 mg/kg of dose; type: functional; conditions: route oral; how it was run: as §1
[6] = test system: Rattus norvegicus; assay: Compound was tested in vivo for antiinflammatory activity against chronic adjuvant arthritic rat by prophylactic inhibition 2 degree paw after peroral administration of 25 mg/kg of dose; type: functional; conditions: route oral
[7] = test system: Rattus norvegicus; assay: Compound was tested in vivo for antiinflammatory activity against chronic adjuvant arthritic rat by prophylactic inhibition 1 degree paw after peroral administration of 25 mg/kg of dose; type: functional; conditions: route oral

SMILES: CCCCn1c(=O)c2c(nc3n(Cc4ccc(F)cc4)c(O)c(CCC)c(=O)n23)n(CCCC)c1=O
Inhibition [1]: 8%

SMILES: CC(C)c1c(O)n(CCc2ccccc2)c2nc3c(c(=O)n(C)c(=O)n3C)n2c1=O
Inhibition [1]: 17%

inhibition [3]: 17%
inhibition [4]: 25% and 38%
SMILES: Cn1c(=O)c2c(nc3n(Cc4ccccc4)c(O)c(C4C=CCCC4)c(=O)n23)n(C)c1=O (configuration not stated)
inhibition in vivo at 10 mg/kg [2]: 2%
Inhibition [1]: 25%
inhibition in vivo at 10 mg/kg [5]: 8%

inhibition [3]: 3%
inhibition [4]: 8% and 5%
SMILES: C#CCc1c(O)n(Cc2ccc(F)cc2)c2nc3c(c(=O)n(C)c(=O)n3C)n2c1=O
Inhibition [1]: 24%
inhibition in vivo at 25 mg/kg [6]: 19%
inhibition in vivo at 25 mg/kg [7]: 10%

SMILES: Cc1c(O)n(-c2ccccc2)c2nc3c(c(=O)n(C)c(=O)n3C)n2c1=O
Inhibition [1]: 14%

inhibition [3]: 73%
inhibition [4]: 0% and 15%
SMILES: COc1ccc(Cn2c(O)c(CC=C(C)C)c(=O)n3c4c(=O)n(C)c(=O)n(C)c4nc23)cc1
Inhibition [1]: 10%

SMILES: Cn1c(=O)c2c(nc3n(Cc4ccccc4)c(O)c(Cc4ccccc4)c(=O)n23)n(C)c1=O
Inhibition [1]: 16%

SMILES: Cc1c(O)n(Cc2ccc(F)cc2)c2nc3c(c(=O)n(C)c(=O)n3C)n2c1=O
Inhibition [1]: 36%

SMILES: CN(C)CCc1c(O)n(Cc2ccccc2)c2nc3c(c(=O)n(C)c(=O)n3C)n2c1=O
Inhibition [1]: 0%

SMILES: CSc1ccc(Cn2c(O)c(CC=C(C)C)c(=O)n3c4c(=O)n(C)c(=O)n(C)c4nc23)cc1
inhibition in vivo at 25 mg/kg [6]: 63%
inhibition in vivo at 25 mg/kg [7]: 0%

SMILES: CCCc1c(O)n(Cc2ccc(OC)cc2)c2nc3c(c(=O)n(C)c(=O)n3C)n2c1=O
Inhibition [1]: 11%

SMILES: CCO/C(O)=c1\c(=O)n(Cc2ccccc2)c2nc3c(c(=O)n(C)c(=O)n3C)n2c1=O
Inhibition [1]: 0%

SMILES: CCCCc1c(O)n(-c2ccccc2)c2nc3c(c(=O)n(C)c(=O)n3C)n2c1=O
Inhibition [1]: 11%

SMILES: CCOC(=O)c1ccc(Cn2c(O)c(CC=C(C)C)c(=O)n3c4c(=O)n(C)c(=O)n(C)c4nc23)cc1
inhibition in vivo at 25 mg/kg [6]: 10%
inhibition in vivo at 25 mg/kg [7]: 0%

SMILES: CC(C)Cc1c(O)n(Cc2ccccc2)c2nc3c(c(=O)n(C)c(=O)n3C)n2c1=O
Inhibition [1]: 17%

SMILES: Cn1c(=O)c2c(nc3n(Cc4ccccc4)c(O)c(N)c(=O)n23)n(C)c1=O
Inhibition [1]: 11%

SMILES: CCCc1c(O)n(Cc2ccc(Cl)cc2)c2nc3c(c(=O)n(C)c(=O)n3C)n2c1=O
Inhibition [1]: 53%

SMILES: Cc1c(O)n(Cc2ccc(Cl)cc2)c2nc3c(c(=O)n(C)c(=O)n3C)n2c1=O
Inhibition [1]: 28%

SMILES: CC(C)c1c(O)n(Cc2ccccc2)c2nc3c(c(=O)n(C)c(=O)n3C)n2c1=O
Inhibition [1]: 0%

SMILES: CCCCc1c(O)n(Cc2ccc(F)cc2)c2nc3c(c(=O)n(CCCC)c(=O)n3CCCC)n2c1=O
Inhibition [1]: 6%

SMILES: CCSCCc1c(O)n(Cc2ccccc2)c2nc3c(c(=O)n(C)c(=O)n3C)n2c1=O
Inhibition [1]: 0%

inhibition [3]: 9%
inhibition [4]: 11% and 7%
SMILES: C#CCc1c(O)n(Cc2ccccc2)c2nc3c(c(=O)n(C)c(=O)n3C)n2c1=O
inhibition in vivo at 10 mg/kg [2]: 27%
Inhibition [1]: 27%
inhibition in vivo at 10 mg/kg [5]: 6%

SMILES: CCS(=O)(=O)CCc1c(O)n(Cc2ccccc2)c2nc3c(c(=O)n(C)c(=O)n3C)n2c1=O
Inhibition [1]: 6%

inhibition [3]: 49%
inhibition [4]: 26% and 29%
SMILES: C/C=C/Cc1c(O)n(Cc2ccccc2)c2nc3c(c(=O)n(C)c(=O)n3C)n2c1=O
inhibition in vivo at 10 mg/kg [2]: 24%
Inhibition [1]: 12%
inhibition in vivo at 10 mg/kg [5]: 17%

SMILES: CCCCc1c(O)n(CC2CCCCC2)c2nc3c(c(=O)n(C)c(=O)n3C)n2c1=O
inhibition in vivo at 10 mg/kg [2]: 34%
Inhibition [1]: 25%
inhibition in vivo at 10 mg/kg [5]: 11%

SMILES: CC(=O)OCCc1c(O)n(Cc2ccccc2)c2nc3c(c(=O)n(C)c(=O)n3C)n2c1=O
Inhibition [1]: 1%

SMILES: CCCCc1c(O)n(-c2ccc(F)cc2)c2nc3c(c(=O)n(C)c(=O)n3C)n2c1=O
inhibition in vivo at 10 mg/kg [2]: 35%
Inhibition [1]: 26%
inhibition in vivo at 10 mg/kg [5]: 29%

SMILES: CCCCC1C(=O)N(Cc2ccccc2)c2nc3nccnc3n2C1=O (configuration not stated)
inhibition in vivo at 10 mg/kg [2]: 8%
Inhibition [1]: 15%
inhibition in vivo at 10 mg/kg [5]: 0%

SMILES: CCCCn1c(=O)c2c(nc3n(Cc4cccs4)c(O)c(CCC)c(=O)n23)n(CCCC)c1=O
Inhibition [1]: 14%

SMILES: Cc1c(O)n(CCc2ccccc2)c2nc3c(c(=O)n(C)c(=O)n3C)n2c1=O
Inhibition [1]: 14%

SMILES: Cn1c(=O)c2c(nc3n(Cc4ccccc4)c(O)c(CC(=O)O)c(=O)n23)n(C)c1=O
Inhibition [1]: 11%

SMILES: CCCc1c(O)n(Cc2cccs2)c2nc3c(c(=O)n(C)c(=O)n3C)n2c1=O
inhibition in vivo at 10 mg/kg [2]: 9%
Inhibition [1]: 9%
inhibition in vivo at 10 mg/kg [5]: 20%

SMILES: CCCCn1c(=O)c2c(nc3n(Cc4ccccc4)c(O)c(CCC)c(=O)n23)n(CCCC)c1=O
Inhibition [1]: 12%

SMILES: CCCc1c(O)n(-c2ccc(F)cc2)c2nc3c(c(=O)n(C)c(=O)n3C)n2c1=O
Inhibition [1]: 27%

SMILES: CC(=O)Nc1c(O)n(Cc2ccccc2)c2nc3c(c(=O)n(C)c(=O)n3C)n2c1=O
Inhibition [1]: 20%

SMILES: Cn1c(=O)c2c(nc3n(Cc4ccccc4)c(O)cc(=O)n23)n(C)c1=O
Inhibition [1]: 11%

SMILES: CC(C)=CCc1c(O)n(Cc2ccc([S+](C)[O-])cc2)c2nc3c(c(=O)n(C)c(=O)n3C)n2c1=O (configuration not stated)
inhibition in vivo at 25 mg/kg [6]: 47%
inhibition in vivo at 25 mg/kg [7]: 13%

SMILES: Cn1c(=O)c2c(nc3n(Cc4ccccc4)c(O)c(CCO)c(=O)n23)n(C)c1=O
Inhibition [1]: 17%

SMILES: CCCCn1c(=O)c2c(nc3n(Cc4ccccc4)c(O)c(C)c(=O)n23)n(CCCC)c1=O
Inhibition [1]: 27%

SMILES: CCCCC1C(=O)N(Cc2ccccc2)c2nc3ccccc3n2C1=O (configuration not stated)
Inhibition [1]: 0%

SMILES: Cc1c(O)n(Cc2ccccc2)c2nc3c(c(=O)n(C)c(=O)n3C)n2c1=O
Inhibition [1]: 8%

SMILES: CC[S+]([O-])CCc1c(O)n(Cc2ccccc2)c2nc3c(c(=O)n(C)c(=O)n3C)n2c1=O (configuration not stated)
Inhibition [1]: 0%

SMILES: CCCCc1c(O)n(Cc2ccc(Cl)cc2)c2nc3c(c(=O)n(C)c(=O)n3C)n2c1=O
Inhibition [1]: 16%

SMILES: COC(=O)Cc1c(O)n(Cc2ccccc2)c2nc3c(c(=O)n(C)c(=O)n3C)n2c1=O
Inhibition [1]: 14%

SMILES: CCCCn1c(=O)c2c(nc3n(Cc4ccc(OC)cc4)c(O)c(CCC)c(=O)n23)n(CCCC)c1=O
Inhibition [1]: 5%

SMILES: CCCCC1C(=O)N(Cc2ccccc2)c2nc3ncncc3n2C1=O (configuration not stated)
inhibition in vivo at 10 mg/kg [2]: 26%
Inhibition [1]: 21%
inhibition in vivo at 10 mg/kg [5]: 0%

SMILES: CCCc1c(OC)n2c3c(=O)n(C)c(=O)n(C)c3nc2n(Cc2ccccc2)c1=O
Inhibition [1]: 17%

SMILES: CCCc1c(O)n(CCc2ccccc2)c2nc3c(c(=O)n(C)c(=O)n3C)n2c1=O
inhibition in vivo at 10 mg/kg [2]: 38%
Inhibition [1]: 27%
inhibition in vivo at 10 mg/kg [5]: 14%

SMILES: CCCCc1c(O)n(Cc2ccc(Cl)c(Cl)c2)c2nc3c(c(=O)n(C)c(=O)n3C)n2c1=O
inhibition in vivo at 10 mg/kg [2]: 17%
Inhibition [1]: 33%
inhibition in vivo at 10 mg/kg [5]: 0%

SMILES: CCCc1c(O)n(Cc2ccccn2)c2nc3c(c(=O)n(C)c(=O)n3C)n2c1=O
Inhibition [1]: 17%

SMILES: CCCCCCn1c(O)c(CCC)c(=O)n2c3c(=O)n(C)c(=O)n(C)c3nc12
inhibition in vivo at 10 mg/kg [2]: 43%
Inhibition [1]: 37%
inhibition in vivo at 10 mg/kg [5]: 28%

SMILES: Cn1c(=O)c2c(nc3n(Cc4ccc(F)cc4)c(O)c(Cc4ccccc4)c(=O)n23)n(C)c1=O
Inhibition [1]: 10%

SMILES: CCCCc1c(O)n(Cc2ccccc2)c2nccn2c1=O
Inhibition [1]: 17%

SMILES: CCOCCc1c(O)n(Cc2ccccc2)c2nc3c(c(=O)n(C)c(=O)n3C)n2c1=O
Inhibition [1]: 8%

SMILES: CCCCn1c(=O)c2c(nc3n(CCc4ccccc4)c(O)c(CCC)c(=O)n23)n(CCCC)c1=O
Inhibition [1]: 0%

SMILES: CC(C)Cc1c(O)n(-c2ccccc2)c2nc3c(c(=O)n(C)c(=O)n3C)n2c1=O
Inhibition [1]: 16%

SMILES: CCCCc1c(O)n(Cc2ccc(Cl)cc2Cl)c2nc3c(c(=O)n(C)c(=O)n3C)n2c1=O
inhibition in vivo at 10 mg/kg [2]: 29%
Inhibition [1]: 31%
inhibition in vivo at 10 mg/kg [5]: 0%

SMILES: CCCc1c(O)n(-c2ccccc2)c2nc3c(c(=O)n(C)c(=O)n3C)n2c1=O
Inhibition [1]: 11%
